Assay results reported in ChEMBL document CHEMBL3774382, “Design and synthesis of small molecule-sulfotyrosine mimetics that inhibit HIV-1 entry” (Bioorg Med Chem, 2016).

Legend:
[1] = system: Human immunodeficiency virus 1; assay: Antiviral activity against HIV1 CCR5-tropic strain YU2 infected in human 293T cells after 48 hrs by neutralization assay; format: functional, cell-based; details: Human immunodeficiency virus 1, isolate YU2, HEK-293T
Outline: (§1)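 Env-pseudotyped virus made by transfecting 293T cells with SG3denv plus an HIV-1 env plasmid. Medium changed at 24 h, supernatant harvested at 48 h, 0.45 μm filtered, stored at −80 °C. Two-fold serial inhibitor dilutions mixed with virus, then TZM-bl cells added. Incubated at 37 °C, 5% CO₂, fresh medium at 24 h. Luciferase read after lysis at 48 h post-infection. Single round. Tested up to 400 μM.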

[2] = system: Human immunodeficiency virus 1; assay: Antiviral activity against HIV1 NL4-3 infected in human 293T cells after 48 hrs by neutralization assay; format: functional, organism-based; details: Human immunodeficiency virus 1, NL4-3, HEK-293T; outline: as §1
[3] = system: Human immunodeficiency virus 1; assay: Antiviral activity against HIV1 dual CXCR4/CCR5-tropic strain 89.6 infected in human 293T cells after 48 hrs by neutralization assay; format: functional, organism-based; details: Human immunodeficiency virus 1, 89.6, HEK-293T; outline: as §1
[4] = system: Human immunodeficiency virus 1; assay: Antiviral activity against HIV1 CXCR4-tropic strain HxB2 infected in human 293T cells after 48 hrs by neutralization assay; format: functional, organism-based; details: Human immunodeficiency virus 1, HxB2, HEK-293T; outline: as §1
[5] = system: Human immunodeficiency virus 1; assay: Antiviral activity against HIV1 JRCSF infected in human 293T cells after 48 hrs by neutralization assay; format: functional, cell-based; details: Human immunodeficiency virus 1, JRCSF ISOLATE, HEK-293T; outline: as §1
[6] = system: Human immunodeficiency virus 1; assay: Antiviral activity against HIV1 dual CXCR4/CCR5-tropic strain 89.6 infected in human 293T cells at 400 uM after 48 hrs by neutralization assay; format: functional, organism-based; outline: as §1
[7] = system: Human immunodeficiency virus 1; assay: Antiviral activity against HIV1 JRCSF infected in human 293T cells after at 400 uM 48 hrs by neutralization assay; format: functional, cell-based, JRCSF ISOLATE; outline: as §1
[8] = Cytotoxicity against human TZM-bl cells at 500 uM; format: cell-based
[9] = Therapeutic index, ratio of LC50 for human TZM-bl cells to IC50 for HIV1; format: cell-based; details: read-out: TI
[10] = system: Human immunodeficiency virus 1; assay: Antiviral activity against HIV1 CXCR4-tropic strain HxB2 infected in human 293T cells at 400 uM after 48 hrs by neutralization assay; format: functional, organism-based; outline: as §1
[11] = system: Human immunodeficiency virus 1; assay: Antiviral activity against HIV1 CCR5-tropic strain YU2 infected in human 293T cells at 400 uM after 48 hrs by neutralization assay; format: functional, cell-based, isolate YU2; outline: as §1
293T [12] = assay: Inhibition of envelope gp120 in CCR5-tropic HIV1 YU2 infected in human 293T cells assessed as combination index at 1: 10 at 1:10 inhibitor to CCR5 Nt sulfated peptide (2 to 18) by single round neutralization assay; format: cell-based; details: Human immunodeficiency virus type 1 (isolate YU2)
Outline: (§2)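 Single-round YU2 pseudovirus neutralization in TZM-bl cells with luciferase read-out. Virus treated with inhibitor alone, with sulfated CCR5 N-terminal peptide 2–18 alone, or with a constant-ratio mixture, two-fold serial dilutions starting near 30× the single-agent IC₅₀. The ratio approximates the ratio of single-agent IC₅₀s. Analysed by the Chou–Talalay method. DRI is IC₅₀ alone divided by IC₅₀ in combination. CI below 1, equal to 1 and above 1 mean synergy, additivity and antagonism.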

[13] = Cytotoxicity against human TZM-bl cells; format: cell-based; details: read-out: LC50 (the source's name)
293T [14] = assay: Inhibition of envelope gp120 in CCR5-tropic HIV1 YU2 infected in human 293T cells assessed as dose reduction index ratio at 1: 10 at 1:10 inhibitor to CCR5 Nt sulfated peptide (2 to 18) by single round neutralization assay; format: cell-based; details: Human immunodeficiency virus type 1 (isolate YU2); outline: as §2
[15] = Cytotoxicity against human TZM-bl cells at 200 to 500 uM; format: cell-based
[16] = system: Human immunodeficiency virus 1; assay: Antiviral activity against HIV1 CCR5-tropic strain YU2 infected in human 293T cells at 500 uM after 48 hrs by neutralization assay; format: functional, cell-based, isolate YU2
[17] = Binding affinity to HIV immobilized envelop gp120 at 80 to 350 uM by surface plasmon resonance analysis; design: species or system Human immunodeficiency virus

SMILES	IC50 [1]	IC50 [2]	IC50 [3]	IC50 [4]	IC50 [5]	further results
CC1=NN(c2nc(-c3ccc(C(F)(F)F)cc3)cs2)C(=O)/C1=N/Nc1ccc(S(=O)(=O)O)cc1	139 µM					
CC1=NN(c2nc(-c3cccc(Cl)c3)cs2)C(=O)/C1=N/Nc1ccc(S(=O)(=O)O)cc1	432 µM					
CC1=NN(c2nc(-c3ccccc3)cs2)C(=O)/C1=N\Nc1ccc2c(S(=O)(=O)O)cc(S(=O)(=O)O)cc2c1	137 µM	33.1 µM	101 µM	51.1 µM	64.8 µM	
COc1ccc(-c2csc(N3N=C(C(F)(F)F)/C(=N/Nc4ccc5c(S(=O)(=O)O)cc(S(=O)(=O)O)cc5c4)C3=O)n2)cc1	298 µM	104 µM		80 µM		IC50 [6]: Not Active; IC50 [7]: Not Active
CC1=NN(c2nc(-c3ccc(C)cc3)cs2)C(=O)/C1=N\Nc1ccc(S(=O)(=O)O)cc1	126 µM					
COc1ccc(-c2csc(N3N=C(C)/C(=N/Nc4ccc5c(S(=O)(=O)O)cc(S(=O)(=O)O)cc5c4)C3=O)n2)cc1	53.8 µM	7 µM	9.2 µM	8.1 µM	22.1 µM	Activity [8]: Non-toxic; selectivity ratio [9]: > 30
CC1=NN(c2nc(-c3ccc(O)c(O)c3)cs2)C(=O)/C1=N/Nc1ccc(S(=O)(=O)O)cc1	512 µM					
COc1ccc(OC)c(-c2csc(N3N=C(C)/C(=N\Nc4ccc(S(=O)(=O)O)cc4)C3=O)n2)c1	189 µM					
CC1=NN(c2nc(C(F)(F)F)cs2)C(=O)/C1=N\Nc1ccc2c(S(=O)(=O)O)cc(S(=O)(=O)O)cc2c1		80.1 µM	79.7 µM		83.3 µM	IC50 [10]: Not Active; IC50 [11]: Not Active
CN(C)c1ccc(-c2csc(N3N=C(c4ccccc4)/C(=N/Nc4ccc5c(S(=O)(=O)O)cc(S(=O)(=O)O)cc5c4)C3=O)n2)cc1	23.8 µM	2.9 µM	3.8 µM	1.1 µM	8 µM	CI (293T [12]): 2.5; CC50 [13]: 330 µM; selectivity ratio [9]: 13; Ratio (293T [14]): 1.2
O=C1/C(=N\Nc2ccc3c(S(=O)(=O)O)cc(S(=O)(=O)O)cc3c2)C(c2ccccc2)=NN1c1nc(C(F)(F)F)cs1	27.9 µM	6.3 µM	2.4 µM	6.8 µM	5.8 µM	CC50 [13]: 370 µM; selectivity ratio [9]: 13; Activity [15]: Toxic
COc1ccc(-c2csc(N3N=C(C)/C(=N/Nc4cc(S(=O)(=O)O)cc5cc(S(=O)(=O)O)cc(S(=O)(=O)O)c45)C3=O)n2)cc1	47.6 µM			22.5 µM	27 µM	
CC1=NN(c2nc(-c3ccc(S(=O)(=O)O)cc3)cs2)C(=O)/C1=N/Nc1ccc(S(=O)(=O)O)cc1						IC50 [16]: Not Active
O=C1/C(=N\Nc2cc(S(=O)(=O)O)cc3cc(S(=O)(=O)O)cc(S(=O)(=O)O)c23)C(c2ccccc2)=NN1c1nc(-c2ccccc2)cs1	148 µM			29.3 µM	35.5 µM	
O=C1/C(=N\Nc2ccc3c(S(=O)(=O)O)cc(S(=O)(=O)O)cc3c2)C(c2ccccc2)=NN1c1nc(-c2nccs2)cs1	30.9 µM	10.2 µM	6.7 µM	12 µM	19.5 µM	
COc1ccc(-c2csc(N3N=C(c4ccccc4)/C(=N/Nc4ccc5c(S(=O)(=O)O)cc(S(=O)(=O)O)cc5c4)C3=O)n2)cc1	24.7 µM	5.8 µM	3.2 µM	7.5 µM	10.2 µM	CI (293T [12]): 2.3; CC50 [13]: 200 µM; Kd [17]: 80 µM; selectivity ratio [9]: 10; Ratio (293T [14]): 1.3; Activity [15]: Toxic
COc1ccc(-c2csc(N3N=C(C)/C(=N\Nc4ccc(CS(=O)(=O)O)cc4)C3=O)n2)cc1						IC50 [16]: Not Active
CC1=NN(c2nc(-c3ccc(OC(F)(F)F)cc3)cs2)C(=O)/C1=N/Nc1ccc(S(=O)(=O)O)cc1	400 µM					
COc1ccc(-c2csc(N3N=C(c4ccccc4)/C(=N/Nc4cc(S(=O)(=O)O)cc5cc(S(=O)(=O)O)cc(S(=O)(=O)O)c45)C3=O)n2)cc1	80.8 µM			18.7 µM	32.3 µM	Activity [8]: Non-toxic; selectivity ratio [9]: > 30
O=C1/C(=N\Nc2ccc3c(S(=O)(=O)O)cc(S(=O)(=O)O)cc3c2)C(c2ccccc2)=NN1c1nc(-c2ccc(OC(F)(F)F)cc2)cs1	52.8 µM	10.7 µM	14.8 µM	14.2 µM	29.8 µM	
CC1=NN(c2nc(-c3ccccc3)cs2)C(=O)/C1=N\Nc1cc(S(=O)(=O)O)cc2cc(S(=O)(=O)O)cc(S(=O)(=O)O)c12				36.8 µM	47.6 µM	CC50 [13]: 200 µM; selectivity ratio [9]: < 10; Activity [15]: Toxic; IC50 [11]: Not Active
O=C1/C(=N\Nc2cc(S(=O)(=O)O)cc3cc(S(=O)(=O)O)cc(S(=O)(=O)O)c23)C(c2ccccc2)=NN1c1nc(-c2ccc(C(F)(F)F)cc2)cs1	80.6 µM			28.9 µM	30.8 µM	
COCC1=NN(c2nc(-c3ccc(OC)cc3)cs2)C(=O)/C1=N\Nc1ccc2c(S(=O)(=O)O)cc(S(=O)(=O)O)cc2c1	74.9 µM	15.6 µM	22.3 µM	10.1 µM	36.2 µM	
COc1ccc(OC)c(-c2csc(N3N=C(c4ccccc4)/C(=N/Nc4ccc5c(S(=O)(=O)O)cc(S(=O)(=O)O)cc5c4)C3=O)n2)c1	30.7 µM	3.6 µM	2.9 µM	2.5 µM	9.9 µM	Activity [8]: Non-toxic; selectivity ratio [9]: 16
COc1ccc(-c2csc(N3N=C(COc4ccccc4)/C(=N/Nc4ccc5c(S(=O)(=O)O)cc(S(=O)(=O)O)cc5c4)C3=O)n2)cc1	62.4 µM	11.2 µM	14.6 µM	9.4 µM	24.1 µM	
CC1=NN(c2nc(-c3ccc(C(F)(F)F)cc3)cs2)C(=O)/C1=N\Nc1cc(S(=O)(=O)O)cc2cc(S(=O)(=O)O)cc(S(=O)(=O)O)c12	91.9 µM			19.7 µM	26.1 µM	
O=C1/C(=N\Nc2ccc3c(S(=O)(=O)O)cc(S(=O)(=O)O)cc3c2)C(c2ccccc2)=NN1c1nc(-c2ccccc2)cs1	43.7 µM	7.1 µM	8.4 µM	3.6 µM	30.7 µM	Kd [17]: 350 µM
O=C1/C(=N\Nc2ccc(S(=O)(=O)O)cc2)C(c2ccccc2)=NN1c1nc(-c2ccccc2)cs1						Activity [8]: Non-toxic
O=C1/C(=N\Nc2ccc3c(S(=O)(=O)O)cc(S(=O)(=O)O)cc3c2)C(c2ccccc2)=NN1c1nc(-c2ccc3c(c2)OCCO3)cs1	22.3 µM	7.7 µM	8.9 µM	5.2 µM	14.9 µM	CI (293T [12]): 1.9; CC50 [13]: 70 µM; selectivity ratio [9]: < 10; Ratio (293T [14]): 1.2
